From paper PMC4855275 (Experimental & Molecular Medicine, 2016)
“Also recorded” adds a separate entry of the source.

Legend:
[1] = target: myc-PAK3 (pT421) in HeLa cells (Homo sapiens, UniProt O75914); experiment: Sorbitol-induced PAK3 autophosphorylation in cells; type: cell-based; settings: 20 μM for 2 h, then 0.4 M sorbitol
Method in brief: (§1)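 HeLa transfected (Lipofectamine, 24 h) with 2 μg myc-PAK1 or myc-PAK3 cDNA. Cells exposed to test compound 2 h, then 0.4 M sorbitol 0.5 h; lysed in HEPES/Triton buffer with NaF and vanadate. Immunoblotted with anti-phospho-group I PAK antibody (PAK1 T423; PAK3 T421); myc-PAK levels by anti-Myc; chemiluminescent detection; ≥3 experiments.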

PAK1^T423E [2] = target: T1, PAK1^T423E (Homo sapiens, UniProt Q13153, T423E); experiment: In vitro PAK1 assay with active PAK1; type: biochemical; settings: 0.5 h; 40 μM in Figure 3c
Method in brief: (§2)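 Preincubated with test compound or DMSO 0.5 h, 30 °C, then 5 μCi [γ-³²P]ATP 0.5 h, 30 °C. 15% SDS-PAGE; MBP phosphorylation read by autoradiography; total MBP immunoblot as loading control; ≥3 experiments.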

[3] = target: YFP-PBD and CFP-V12Cdc42 fusion proteins in HeLa cells (Homo sapiens, UniProt Q13153); experiment: FRET analysis of V12Cdc42–PBD interaction in cells; type: cell-based; settings: 20 μM, 1.5 h
Method in brief: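 HeLa on poly-L-lysine-coated coverslips transfected with YFP-PBD and CFP-V12Cdc42 plasmids. At 12 h post-transfection, DMSO or 20 μM test compound applied and imaged over 1.5 h (ex 433 nm; em 475 nm CFP, 530 nm FRET). Background-subtracted FRET/CFP ratio used as efficiency, normalised to time zero = 1; 16 cells per compound.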

PBD of PAK1 (Wt-PBD) = PBD of PAK1 (Wt-PBD) (Homo sapiens, UniProt Q13153); experiment: SPR binding to immobilized GST-PBD; settings: Kd for the compound–PBD interaction, 25 °C, 1:1 Langmuir model
Method in brief: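 GST (reference) and wild-type GST-PBD amine-coupled to CM5 chips at about 10 000 RU. Runs at 25 °C in 10 mM HEPES, 150 mM NaCl, 0.005% P20, 0.4% DMSO, pH 7.4. Test compound injected at 12.5, 25, 50 or 100 μM, 20 μl min⁻¹. Kd taken as kd/ka from a 1:1 Langmuir fit. At least three independent experiments.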

full-length PAK3 = full-length PAK3 (Homo sapiens, UniProt O75914); experiment: In vitro inhibition of PAK family members, PAK3; type: biochemical; settings: 40 μM, with Cdc42•GTP
full-length PAK1 = full-length PAK1 (Homo sapiens, UniProt Q13153); experiment: In vitro inhibition of PAK family members, PAK1; type: biochemical; settings: 40 μM, with Cdc42•GTP
[4] = target: PAK1^T423E/LL (H83L/H86L) (Homo sapiens, UniProt Q13153, H83L/H86L/T423E); experiment: In vitro kinase assay with LL mutant of active PAK1; type: biochemical; settings: 40 μM, 0.5 h
Method in brief: as §2

HeLa cells = experiment: Cell viability / cytotoxicity; type: cell-based; settings: for Light-induced cytotoxicity: during FRET analysis
Method in brief: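 HeLa seeded at 2 × 10⁵ cells per ml. Test compound at 20 μM final for 2, 4, 6, 8 or 12 h at 37 °C. WST-8 then added (10% v/v final) for 2 h at 37 °C; absorbance read at 450 nm.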

[5] = target: myc-PAK1 (pT423) in HeLa cells (Homo sapiens, UniProt Q13153); experiment: Sorbitol-induced PAK1 autophosphorylation in cells; type: cell-based; settings: 20 μM for 2 h, then 0.4 M sorbitol
Method in brief: as §1

[6] = test system: R1K3 (PAK1 CD replaced by PAK3 CD) in HeLa cells; experiment: CD-swapping experiment, R1K3; type: cell-based; settings: 20 μM for 2 h, then 0.4 M sorbitol
PBD-LL (H83L/H86L) = PBD-LL (H83L/H86L) (Homo sapiens, UniProt Q13153, H83L/H86L); experiment: SPR binding to mutated PBD; settings: 100 μM compound
Method in brief: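 GST-tagged wild-type or H83L/H86L PAK1 PBD was expressed in E. coli, purified on glutathione-Sepharose, and amine-coupled to CM5 chips (~10 000 RU), with GST as control. Test compound (100 μM) was flowed at 20 μl min⁻¹, 25 °C, in 10 mM HEPES, 150 mM NaCl, 0.005% P20, 0.4% DMSO, pH 7.4. Sensorgrams were representative of ≥3 independent experiments.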

pMEK1^S298 in 293T cells = experiment: MEK1 S298 phosphorylation downstream of PAK1; type: cell-based; settings: 293T cells with myc-PAK1 and GFP-V12Cdc42, 20 μM, 2 h
Method in brief: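 293T co-transfected with myc-PAK1 and GFP-V12Cdc42. After 24 h, test compound at 20 μM for 2 h. Lysates immunoblotted for pPAK1 T423 and pMEK S298; expressed proteins checked with anti-Myc and anti-GFP. Membranes blocked in 3% BSA/TBS-T, primary antibody 1 h RT, HRP secondary, chemiluminescence. At least three independent experiments.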

Cdc42–PBD interaction = Cdc42–PBD interaction (Homo sapiens, UniProt Q13153); experiment: SPR of Cdc42•GTP binding to immobilized PBD in presence of compound; settings: 10 µM compound
[7] = target: Cdc42–PBD interaction (PBD of PAK1) (Homo sapiens, UniProt Q13153); experiment: ELISA of the Cdc42–PBD interaction; type: binding
Method in brief: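 Wells coated overnight at 4 °C with His-tagged PAK1 PBD (1 μg ml⁻¹) in carbonate–bicarbonate buffer, pH 9.6; TBS-T washes. GST-Cdc42 loaded with GTPγS (0.5 h, RT), then GST-Cdc42(GTPγS) (100 ng ml⁻¹) with test compound for 0.5 h RT and 1 h 37 °C. Bound Cdc42 detected with HRP-anti-GST (200 ng ml⁻¹, 1 h, 37 °C) and ABTS (pH 5.6, 15–30 min); stopped with 1% SDS; A405.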

PAK1^T423E [8] = target: T1, PAK1^T423E; settings: reported; ref [11], [12]; cited from earlier work
Wt-PAK1 (full-length) = settings: reported; ref [11], [12]; cited from earlier work

Sequence of full-length PAK1 (Q13153 whole entry): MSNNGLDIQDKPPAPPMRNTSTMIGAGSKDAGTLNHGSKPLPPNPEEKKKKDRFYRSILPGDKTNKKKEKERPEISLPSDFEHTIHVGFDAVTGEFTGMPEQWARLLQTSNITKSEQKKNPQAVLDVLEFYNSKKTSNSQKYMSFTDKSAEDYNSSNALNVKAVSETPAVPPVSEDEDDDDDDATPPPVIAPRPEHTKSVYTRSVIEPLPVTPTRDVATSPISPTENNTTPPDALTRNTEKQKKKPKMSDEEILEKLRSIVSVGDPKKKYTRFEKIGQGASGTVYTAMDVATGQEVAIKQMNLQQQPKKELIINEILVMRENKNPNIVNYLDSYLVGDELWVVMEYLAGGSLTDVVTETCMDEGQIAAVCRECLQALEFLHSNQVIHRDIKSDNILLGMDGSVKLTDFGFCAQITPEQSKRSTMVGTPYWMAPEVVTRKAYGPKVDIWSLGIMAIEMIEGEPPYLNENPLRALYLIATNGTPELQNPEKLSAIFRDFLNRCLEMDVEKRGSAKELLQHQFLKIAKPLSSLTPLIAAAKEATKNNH
Sequence of myc-PAK1 (pT423) in HeLa cells (Q13153 whole entry): as above
Sequence of Cdc42–PBD interaction (PBD of PAK1) (Q13153 67-150): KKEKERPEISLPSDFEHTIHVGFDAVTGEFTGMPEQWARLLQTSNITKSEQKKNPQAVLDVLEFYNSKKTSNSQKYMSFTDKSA
T1 sequence (Q13153 whole entry T423E): as the sequence (Q13153 whole entry) above, with T423E counted along it
Sequence of myc-PAK3 (pT421) in HeLa cells (O75914 1-544 isoform O75914-2): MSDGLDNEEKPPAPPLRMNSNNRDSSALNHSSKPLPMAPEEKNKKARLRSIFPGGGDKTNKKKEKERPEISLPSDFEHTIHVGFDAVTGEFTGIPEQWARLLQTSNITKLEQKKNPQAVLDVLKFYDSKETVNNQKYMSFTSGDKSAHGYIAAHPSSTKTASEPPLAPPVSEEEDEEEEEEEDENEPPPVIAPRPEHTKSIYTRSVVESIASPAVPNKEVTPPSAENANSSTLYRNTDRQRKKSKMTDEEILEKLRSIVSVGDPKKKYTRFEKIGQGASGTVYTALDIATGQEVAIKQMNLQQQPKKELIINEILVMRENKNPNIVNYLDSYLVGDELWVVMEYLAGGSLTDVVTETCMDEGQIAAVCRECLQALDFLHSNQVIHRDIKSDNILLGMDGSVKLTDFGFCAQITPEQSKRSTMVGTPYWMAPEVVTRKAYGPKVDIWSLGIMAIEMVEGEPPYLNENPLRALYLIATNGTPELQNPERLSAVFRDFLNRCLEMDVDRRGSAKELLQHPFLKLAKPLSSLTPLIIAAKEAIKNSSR
Sequence of PBD of PAK1 (Wt-PBD) (Q13153 67-150): as the sequence (Q13153 67-150) above
Sequence of Cdc42–PBD interaction (Q13153 67-150): as above
Sequence of PBD-LL (H83L/H86L) (Q13153 67-150 H83L/H86L): as the sequence (Q13153 67-150) above, with H17L, H20L counted along it
Sequence of PAK1^T423E/LL (H83L/H86L) (Q13153 whole entry H83L/H86L/T423E): as the sequence (Q13153 whole entry) above, with H83L, H86L, T423E counted along it
Sequence of full-length PAK3 (O75914 1-544 isoform O75914-2): as the sequence (O75914 1-544 isoform O75914-2) above
Sequence of YFP-PBD and CFP-V12Cdc42 fusion proteins in HeLa cells (Q13153 67-150): as the sequence (Q13153 67-150) above

Compound	Kd (PBD of PAK1 (Wt-PBD))	Inhibition of full-length PAK1 (MBP phosphorylation) (full-length PAK1)	PAK1 autophosphorylation (pT423) [5]	Inhibition of sorbitol-activated R1K3 [6]	Binding affinity to PBD-LL compared with Wt-PBD (PBD-LL (H83L/H86L))	Interference with the Cdc42–PBD interaction (Cdc42–PBD interaction)	Light-induced cytotoxicity (HeLa cells)	Inhibitory activity on the Cdc42–PBD interaction [7]	further results
O=C1C=CC(=O)c2ccccc21 [compound 7, 1,4-naphthoquinone]	< 7 µM	suppressed the activities of both PAK1 and PAK3 to a similar degree	greatly suppressed; also recorded: almost completely inhibited	almost completely inhibited	significantly reduced (to approximately half of those for Wt-PBD binding)	–	–	–	PAK3 autophosphorylation (pT421) [1]: greatly suppressed; also recorded: specifically inhibited; MBP phosphorylation by PAK1^T423E (PAK1^T423E [2]): markedly suppressed; FRET efficiency [3]: decreased; Inhibition of full-length PAK3 (MBP phosphorylation) (full-length PAK3): suppressed the activities of both PAK1 and PAK3 to a similar degree; Inhibitory effect on PAK1^T423E/LL [4]: little inhibitory effect; Cytotoxicity (HeLa cells; HeLa cells, 20 μM): no significant cytotoxicity; pMEK1^S298 levels (pMEK1^S298 in 293T cells): markedly decreased
O=C1C=C(Cl)C(=O)c2ccccc21 [compound 14, 2-Chloro-1,4-NQ]	–	selective inhibition of PAK1	greatly suppressed; also recorded: almost completely inhibited	almost completely inhibited	–	effectively interfered with the Cdc42–PBD interaction	light-induced cytotoxicity	high inhibitory activities	–
O=C1C=C(Br)C(=O)c2ccccc21 [compound 13, 2-Bromo-1,4-NQ]	–	selective inhibition of PAK1	only weakly suppressed	–	–	effectively interfered with the Cdc42–PBD interaction	light-induced cytotoxicity	high inhibitory activities	–
COC(=O)C1=CC(=O)c2ccccc2C1=O [compound 8, 2-methoxycarbonyl-1,4-naphthoquinone]	< 7 µM	–	–	–	significantly reduced (to approximately half of those for Wt-PBD binding)	–	–	high inhibitory activities	–
Oc1ccc2ccccc2c1SSc1c(O)ccc2ccccc12 [IPA-3, 2,2′-dihydroxy-1,10-dinaphthyldisulfide]	–	–	–	–	–	–	–	–	Susceptibility of PAK1^T423E to inhibition (PAK1^T423E [8]): not susceptible to inhibition; Inhibition of Cdc42-dependent activation of wild-type group I PAKs (Wt-PAK1 (full-length)): effectively inhibit
